This is a sample that favours compounds with a hit; in the whole collection about 2.3% have one here.
TRPC4 inh: inhibitors of mouse TRPC4 channel | Q9QUQ5 | HEK293 TRPC4beta/mu-opioid, DAMGO-evoked Fluo4 calcium flux; hits give low values | B-score at 10 µM | 0.39% of 300,000 active;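 active = B-score over 3 SD under the library average, no early fluorescence shift, positive overall ratio signal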
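Assay system: HEK293 cells with stable TRPC4beta plus mu-opioid receptor expression. Dosing: single dose. Measured by: Fluo4 Ca2+ flux fluorescence. Also added: DAMGO in two steps, submaximal then maximal. Read-out: B score from integrated Fluo4 fluorescence ratio.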
TRPC6 act: activators of mouse TRPC6 channel; HEK293-TRPC6 membrane potential dye fluorescence; hits give high values; B-score at 10 µM; 0.13% of 310,000 active; AID 2550;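 active = B-score of the integrated fluorescence ratio above library mean plus 3 SD, and starting fluorescence ratio within library mean plus 5 SD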;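 note: higher score means more depolarization so channel activation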
TRPC4 PAM: allosterically enhances the mouse TRPC4 cation channel | Q9QUQ5 | HEK293 TRPC4beta/mu-opioid, DAMGO EC20, Fluo-4 Ca2+ flux; hits give high values | B-score at 10 µM | 0.42% of 310,000 active;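 active = B-score of calcium response area above 5 SD of library B-scores, with initial fluorescence ratio within 5 SD of library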
TRPC6 inhibitor: inhibitors of mouse TRPC6 channel; Q61143; HEK293-TRPC6, membrane potential dye, ACh-evoked depolarization; hits give low values; B-score at 10 µM; 1.1% of 310,000 active; AID 2553;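 active = B-score under library mean minus 3 SD, initial fluorescence not abnormally high, positive integrated signal ratio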;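 note: B-score derived from integrated fluorescence ratio over the kinetic read; more negative B-score means stronger inhibition of depolarization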
TRPC4 agonist: TRPC4 (mouse) channel activation. Q9QUQ5. HEK293 TRPC4beta/mu-opioid, Fluo4 calcium fluorescence; hits give high values. B-score at 10 µM. 0.49% of 310,000 active. AID 2237;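 active = B-score above 5 SD of library B-scores, and initial fluorescence ratio not above library mean plus 5 SD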;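 note: positive B-score marks a calcium rise read as TRPC4 activation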
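Technique: kinetic Fluo4 calcium fluorescence; Test system: TRPC4beta and mu-opioid receptor HEK293 stable cells; Measure: B-scored integrated calcium fluorescence ratio; Benchmarks: low control buffer alone, high control maximal DAMGO; Schedule: 45 min room-temperature Fluo4 loading, 110 s read.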
TRPC4 spec 2: mouse TRPC4 off-target activity of TRPC6 inhibitors, second screen; inhibition, % at 10 µM; shares compounds with TRPC6 inhibitor; HEK293 TRPC4/MOR, membrane potential dye fluorescence; channel activated by saturating DAMGO dose; 42% of 920 active; AID 2776;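 active = compounds whose fluorescence signal differed from control wells by over 3 SD, either direction, in both duplicate plates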
TRPC4 spec: selectivity of TRPC6 inhibitors: effect on mouse TRPC4. HEK293 TRPC4/mu-opioid, membrane potential fluorescence. activity change, negative = inhibition, % at 10 µM. AID 2777. shares compounds with TRPC6 inhibitor. 61% of 920 active;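 active = rise or fall in signal beyond 3 SD of buffer-only wells in both replicate plates, either sign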;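 note: integrated kinetic ratio of fluorescence range over baseline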
HEK293 MPD ctr 2-1: parental HEK293 nonspecific activity of TRPC6 inhibitors, second screen | shares compounds with TRPC6 inhibitor | parental HEK293 membrane potential dye fluorescence; maximal acetylcholine challenge after compound addition | signal change vs control, % at 10 µM | 31% of 920 active | AID 2779;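 active = membrane potential signal moving either way by over 3 SD of the maximum-effect control, in both duplicate plates, meaning non-specific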
HEK293 MPD ctr-1: counter-screen for TRPC6 inhibitors: effect in parental HEK293 cells | 60% of 920 active | shares compounds with TRPC6 inhibitor | membrane potential signal change, % at 10 µM | parental HEK293 membrane potential dye fluorescence;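 active = membrane potential signal shifting up or down by more than 3 SD of buffer-only wells, on both duplicate plates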
HEK293 MPD ctr-2: parental HEK293 nonspecific activity of TRPC6 modulators | shares compounds with TRPC6 inhibitor | membrane potential dye fluorescence | membrane potential signal change, % at 10 µM | 51% of 2,400 active | AID 488924;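 active = membrane potential signal moves up or down beyond 5 SD from buffer-only wells, on both duplicate plates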
HEK293 MPD ctr 2-2: second counter-screen for TRPC6 modulators: effect in parental HEK293 cells. shares compounds with TRPC6 inhibitor. membrane potential dye fluorescence; after compound, maximal acetylcholine stimulation. inhibition, % at 10 µM. 14% of 2,400 active;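 active = membrane potential signal drops by more than 5 SD from the mean control signal, in both duplicate plates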
TRPC4 ctr mod: tests whether TRPC6 modulators also affect mouse TRPC4; 69% of 2,400 active; percent change from control (negative = decrease, positive = increase), % at 10 µM; HEK293 TRPC4/mu-opioid, membrane potential fluorescence; AID 488927; shares compounds with TRPC6 inhibitor;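 active = membrane potential signal moved up or down beyond 5 SD of buffer control wells, in both duplicate plates, actives on both sides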
TRPC4 ctr inh 2: second selectivity test of TRPC6 modulators against mouse TRPC4; shares compounds with TRPC6 inhibitor; HEK293 TRPC4/mu-opioid, membrane potential dye fluorescence; stimulated with maximal-effect DAMGO; inhibition, % at 10 µM; 55% of 2,400 active; AID 488928;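 active = drop in membrane potential signal beyond 5 SD of the control wells in both duplicate plates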;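 note: TRPC4 counter screen for TRPC6 hits run under conditions tuned for TRPC6 not TRPC4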
TRPC6 block conf: confirmation of mouse TRPC6 inhibitors | HEK293-TRPC6, membrane potential dye, ACh-evoked depolarization | AID 488960 | shares compounds with TRPC6 inhibitor | inhibition, % at 10 µM | 43% of 3,300 active;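 active = fluorescence ratio falls more than 5 SD below the full-stimulation control mean, in both duplicate runs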;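 note: integrated fluorescence ratio of peak minus minimum over baseline after agonist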
TRPC6 act conf: mouse TRPC6 activator confirmation | shares compounds with TRPC6 inhibitor | HEK293-TRPC6 membrane potential dye fluorescence, FDSS | activation, % at 10 µM | 11% of 2,800 active | AID 488961;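 active = ratio signal rise beyond 5 SD above unstimulated control wells' mean, seen in both duplicate runs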
Of the large screens only hits and unclear results are named; the others gave an inactive call (follow-up assays come after a bar, where shown).

CC(C)(C)Nc1nc(N2CCCC2)nc(N2CCCC2)n1	none
CCNc1nc(CN2CCCCC2)nc2scc(-c3ccccc3)c12	TRPC6 inhibitor -5.83 | HEK293 MPD ctr-2 inactive | HEK293 MPD ctr 2-2 inactive | TRPC4 ctr mod inactive | TRPC4 ctr inh 2 39.0% | TRPC6 block conf inactive | TRPC6 act conf inactive
Cc1cccc(C(=O)NC2CCN(S(=O)(=O)c3ccccc3)CC2)c1	none
CC(=O)c1ccc(Nc2cc(C)nc3c(C)cccc23)cc1	TRPC6 inhibitor -5.7 | HEK293 MPD ctr-2 -82% | HEK293 MPD ctr 2-2 64% | TRPC4 ctr mod -22% | TRPC4 ctr inh 2 54% | TRPC6 block conf inactive | TRPC6 act conf inactive
CN(CCCNC(=O)c1cccn2c(=O)c3ccccc3nc12)Cc1ccccc1	TRPC6 inhibitor -6.3 | HEK293 MPD ctr-2 -136% | HEK293 MPD ctr 2-2 inactive | TRPC4 ctr mod -32% | TRPC4 ctr inh 2 62% | TRPC6 block conf 46% | TRPC6 act conf inactive
CN(C)CCNc1c2c(nc3ccccc13)CCC2	TRPC6 inhibitor -9.05 | HEK293 MPD ctr-2 -202.5% | HEK293 MPD ctr 2-2 110.5% | TRPC4 ctr mod -36.5% | TRPC4 ctr inh 2 77.0% | TRPC6 block conf 74.0% | TRPC6 act conf inactive
CC1CCCN(C(=O)c2ccc3c(c2NCCO)C(=O)c2ccccc2C3=O)C1 (centres undefined)	TRPC6 inhibitor -5.9 | HEK293 MPD ctr-2 -235% | HEK293 MPD ctr 2-2 inactive | TRPC4 ctr mod -36% | TRPC4 ctr inh 2 68% | TRPC6 block conf 49% | TRPC6 act conf inactive
Cc1cccc(CC(=O)NCC(=O)NCc2cc(=O)n(C)c(=O)n2C)c1	none
O=C(NCCN1CCN(C(=O)c2ccc([N+](=O)[O-])cc2)CC1)C(=O)NCc1ccccc1	none
CCOc1ccc(-c2noc(CCCC(=O)NC3CCCCC3)n2)cc1OC	none
CCn1cc(CN2CCC(n3nccc3NC(=O)CCOc3ccccc3)CC2)c(C)n1	none
C/C(=N\Nc1ccc2nncn2n1)c1ccccn1	TRPC6 inhibitor -7.4 | TRPC4 spec 2 71% | TRPC4 spec -36% | HEK293 MPD ctr 2-1 inactive | HEK293 MPD ctr-1 -522% | TRPC6 block conf 84% | TRPC6 act conf inactive
O=[N+]([O-])c1ccc(OCCCCN2CCc3ccccc3C2)cc1	TRPC6 inhibitor -8.36 | TRPC4 spec 2 43.5% | TRPC4 spec inactive | HEK293 MPD ctr 2-1 inactive | HEK293 MPD ctr-1 inactive | TRPC6 block conf inactive | TRPC6 act conf inactive
CCOC(=O)c1c(C)oc2c(CC(=O)c3ccccc3)c(Cl)c(O)c(O)c12	TRPC6 inhibitor -9 | TRPC4 spec 2 inactive | TRPC4 spec inactive | HEK293 MPD ctr 2-1 inactive | HEK293 MPD ctr-1 inactive | TRPC6 block conf inactive | TRPC6 act conf inactive
O=C(CCN1C(=O)c2ccccc2C1=O)Nc1ccccc1C(F)(F)F	TRPC6 inhibitor -7.3 | TRPC4 spec 2 inactive | TRPC4 spec inactive | HEK293 MPD ctr 2-1 inactive | HEK293 MPD ctr-1 inactive | TRPC6 block conf inactive | TRPC6 act conf inactive
CCOc1ccc(N2C=Nc3ccc(OCC)cc3C2)cc1	TRPC6 inhibitor -5.7 | HEK293 MPD ctr-2 -82% | HEK293 MPD ctr 2-2 inactive | TRPC4 ctr mod -18% | TRPC4 ctr inh 2 34% | TRPC6 block conf inactive | TRPC6 act conf inactive
O=C(O)CSc1nnc(NC(=O)CN2CCOCC2)s1	none
CC(C)Oc1ccc(CSC(=N)N)cc1	none
Cc1ccccc1N1Cc2ccccc2C1	none
CCOC(=O)SC1=N/C(=C\c2ccc(N(C)C)cc2)C(=O)S1	TRPC6 act 12, TRPC6 inhibitor -6 | HEK293 MPD ctr-2 inactive | HEK293 MPD ctr 2-2 inactive | TRPC4 ctr mod 12% | TRPC4 ctr inh 2 inactive | TRPC6 block conf inactive | TRPC6 act conf inactive
CCCOC(=O)Nc1ccc(S(=O)(=O)Nc2ncccn2)cc1	none
O=C(NNC(=S)Nc1ccccc1Cl)c1ccccc1Br	none
COc1ccc(CNc2nc3ccccc3n2CCN2CCCCC2)c(OC)c1	TRPC6 inhibitor -10 | TRPC4 spec 2 42% | TRPC4 spec 9.3% | HEK293 MPD ctr 2-1 252% | HEK293 MPD ctr-1 7.9% | TRPC6 block conf inactive | TRPC6 act conf inactive
CC(C)(C)c1ccc(OC(=O)Cn2c(C(F)(F)F)nc3ccccc32)cc1	none
CC(=O)c1ccc(Nc2nc(C)cc(C)n2)cc1	none
CN1C(=O)c2cccc3c(N(C)C)ccc(c23)C1=O	TRPC6 act 18.6 | HEK293 MPD ctr-2 927.0% | HEK293 MPD ctr 2-2 active | TRPC4 ctr mod 143.5% | TRPC4 ctr inh 2 57.5% | TRPC6 act conf 234.5%
COc1cc(/C=C2/S/C(=N/S(=O)(=O)c3ccccc3)NC2=O)c([N+](=O)[O-])cc1OC	none
